Measurements taken from ChEMBL document CHEMBL5329147, “Synthesis of tryptanthrin appended dispiropyrrolidine oxindoles and their antibacterial evaluation” (RSC Med Chem, 2023).
Converted amounts (≈) assume the structure as drawn.

What was measured:
[1] = test system: Escherichia coli; test: Antibacterial activity against Escherichia coli ATCC 25922 assessed as bacterial growth inhibition incubated for 18 to 24 hrs by broth microdilution method; assay type: functional; conditions: time 18-24 hrs
Procedure, shortened: (§1)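 CLSI broth microdilution. Overnight starter cultures (single colony, MHBII, 37 °C, shaking 18–24 h) were diluted by OD600 to 10^6 CFU/mL in MHBII. Two-fold dilutions from […] were made from 10 mg/mL DMSO stocks, then incubated 37 °C for 18-24 h. The MIC was the lowest concentration with no visible growth. Three independent runs, duplicate samples.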

[2] = test system: Pseudomonas aeruginosa; test: Antibacterial activity against Pseudomonas aeruginosa ATCC 27853 assessed as bacterial growth inhibition incubated for 18 to 24 hrs by broth microdilution method; assay type: functional; conditions: time 18-24 hrs; procedure, shortened: as §1
[3] = test system: Klebsiella pneumoniae; test: Antibacterial activity against Klebsiella pneumoniae BAA 1705 assessed as bacterial growth inhibition incubated for 18 to 24 hrs by broth microdilution method; assay type: functional; conditions: time 18-24 hrs; procedure, shortened: as §1
[4] = test system: Acinetobacter baumannii; test: Antibacterial activity against Acinetobacter baumannii BAA-1605 assessed as bacterial growth inhibition incubated for 18 to 24 hrs by broth microdilution method; assay type: functional; conditions: time 18-24 hrs; procedure, shortened: as §1
[5] = test system: Staphylococcus aureus; test: Antibacterial activity against Staphylococcus aureus ATCC 29213 assessed as bacterial growth inhibition incubated for 18 to 24 hrs by broth microdilution method; assay type: functional; conditions: time 18-24 hrs; procedure, shortened: as §1
[6] = test system: Staphylococcus aureus; test: Synergistic antibacterial activity against Staphylococcus aureus ATCC 29213 assessed as bacterial growth inhibition incubated for 24 hrs in presence of (S)-8''-Bromo-1-ethyl-1'-methyl-2,12''-dioxo-12''H-dispiro[indoline-3,4'-pyrrolidine-2',6''-indolo[2,1-b]quinazoline]-3',3'-dicarbonitrile by checkerboard assay; assay type: functional
Procedure, shortened: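 Checkerboard in 96-well plates: two-fold serial dilutions, one agent along abscissa, partner antibiotic along ordinate. Wells received ~10⁵ CFU/mL S. aureus ATCC 29213 in MHBII. Incubation 37 °C, 24 h. ΣFIC = FIC A + FIC B, each FIC being combination MIC divided by MIC alone.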

[7] = Selectivity ratio of CC50 for African green monkey Vero cells to MIC against Staphylococcus aureus ATCC 29213; assay type: toxicity, cell-based
[8] = Staphylococcus aureus, ATCC 29213, read-out: MIC

Compound: CCN1C(=O)[C@]2(c3ccccc31)C1CCCN1C1(c3ccccc3-n3c1nc1ccccc1c3=O)C2(C#N)C#N (some centres not stated)
- MIC [1]: > 64 µg/mL
- MIC [2]: > 64 µg/mL
- MIC [3]: > 64 µg/mL
- MIC [4]: > 64 µg/mL
- MIC [5, 8]: 0.25 µg/mL (≈ 0.477 µM)

Compound: CCN1C(=O)[C@@]2(CN(C)C3(c4ccccc4-n4c3nc3ccccc3c4=O)C2(C#N)C#N)c2ccccc21 (some centres not stated)
- MIC [1]: > 64 µg/mL
- MIC [2]: > 64 µg/mL
- MIC [3]: > 64 µg/mL
- MIC [4]: > 64 µg/mL
- MIC [5, 8]: 1 µg/mL (≈ 2.01 µM)

Compound: CO[C@H]1/C=C/O[C@@]2(C)Oc3c(C)c(O)c4c(O)c(c(/C=N/N5CCN(C)CC5)c(O)c4c3C2=O)NC(=O)/C(C)=C\C=C\[C@H](C)[C@H](O)[C@@H](C)[C@@H](O)[C@@H](C)[C@H](OC(C)=O)[C@@H]1C [RIFAMPIN]
- MIC [6]: 0.008 µg/mL
- MIC [5, 8]: 0.008 µg/mL (≈ 0.00972 µM)

Compound: CCN1C(=O)[C@]2(c3cc(Cl)ccc31)C(Cc1c[nH]c3ccccc13)NC1(c3cc(Cl)ccc3-n3c1nc1ccccc1c3=O)C2(C#N)C#N (some centres not stated)
- MIC [1]: > 64 µg/mL
- MIC [2]: > 64 µg/mL
- MIC [3]: > 64 µg/mL
- MIC [4]: > 64 µg/mL
- MIC [5, 8]: 0.25 µg/mL (≈ 0.366 µM)

Compound: CCN1C(=O)[C@@]2(CN(C)C3(c4cc(I)ccc4-n4c3nc3ccccc3c4=O)C2(C#N)C#N)c2ccccc21 (some centres not stated)
- MIC [1]: > 64 µg/mL
- MIC [2]: > 64 µg/mL
- MIC [3]: > 64 µg/mL
- MIC [4]: > 64 µg/mL
- MIC [5, 8]: 0.25 µg/mL (≈ 0.4 µM)

Compound: GENTAMICIN
- MIC [6]: 0.25 µg/mL
- MIC [5]: 0.25 µg/mL

Compound: CCN1C(=O)[C@@]2(CN(C)C3(c4cc([N+](=O)[O-])ccc4-n4c3nc3ccccc3c4=O)C2(C#N)C#N)c2ccccc21 (some centres not stated)
- MIC [1]: > 64 µg/mL
- MIC [2]: > 64 µg/mL
- MIC [3]: > 64 µg/mL
- MIC [4]: > 64 µg/mL
- MIC [5, 8]: 0.25 µg/mL (≈ 0.46 µM)
- selectivity ratio [7]: < 10

Compound: CCN1C(=O)[C@]2(c3ccccc31)C(C(=O)NCC(=O)O)NC1(c3cc(Cl)ccc3-n3c1nc1ccccc1c3=O)C2(C#N)C#N (some centres not stated)
- MIC [1]: > 64 µg/mL
- MIC [2]: > 64 µg/mL
- MIC [3]: > 64 µg/mL
- MIC [4]: > 64 µg/mL
- MIC [5, 8]: 1 µg/mL (≈ 1.61 µM)
- selectivity ratio [7]: 10

Compound: CN1C(=O)[C@@]2(CN(C)C3(c4ccccc4-n4c3nc3ccccc3c4=O)C2(C#N)C#N)c2ccccc21 (some centres not stated)
- MIC [1]: > 64 µg/mL
- MIC [2]: > 64 µg/mL
- MIC [3]: > 64 µg/mL
- MIC [4]: > 64 µg/mL
- MIC [5, 8]: 8 µg/mL (≈ 16.5 µM)

Compound: CC(C)(O/N=C(\C(=O)N[C@@H]1C(=O)N2C(C(=O)[O-])=C(C[n+]3ccccc3)CS[C@H]12)c1csc(N)n1)C(=O)O [CEFTAZIDIME]
- MIC [6]: 8 µg/mL
- MIC [5, 8]: 8 µg/mL (≈ 14.6 µM)

Compound: CCCCCCCCCC(=O)N[C@@H](Cc1c[nH]c2ccccc12)C(=O)N[C@H](CC(N)=O)C(=O)N[C@@H](CC(=O)O)C(=O)N[C@@H]1C(=O)NCC(=O)N[C@@H](CCCN)C(=O)N[C@@H](CC(=O)O)C(=O)N[C@H](C)C(=O)N[C@@H](CC(=O)O)C(=O)NCC(=O)N[C@H](CO)C(=O)N[C@@H]([C@H](C)CC(=O)O)C(=O)N[C@@H](CC(=O)c2ccccc2N)C(=O)O[C@@H]1C
- MIC [6]: 1 µg/mL
- MIC [5, 8]: 1 µg/mL (≈ 0.617 µM)

Compound: CN(C)c1ccc(O)c2c1C[C@H]1C[C@H]3[C@H](N(C)C)C(O)=C(C(N)=O)C(=O)[C@@]3(O)C(O)=C1C2=O [MINOCYCLINE]
- MIC [6]: 0.125 µg/mL
- MIC [5, 8]: 0.125 µg/mL (≈ 0.273 µM)

Compound: CCN1C(=O)[C@]2(c3ccccc31)C(Cc1ccccc1)NC1(c3cc(Br)ccc3-n3c1nc1ccccc1c3=O)C2(C#N)C#N (some centres not stated)
- MIC [1]: > 64 µg/mL
- MIC [2]: > 64 µg/mL
- MIC [3]: > 64 µg/mL
- MIC [4]: > 64 µg/mL
- MIC [5, 8]: 0.25 µg/mL (≈ 0.383 µM)

Compound: CCN1C(=O)[C@@]2(CN(C)C3(c4cc(I)ccc4-n4c3nc3ccc(Cl)cc3c4=O)C2(C#N)C#N)c2ccccc21 (some centres not stated)
- MIC [1]: > 64 µg/mL
- MIC [2]: > 64 µg/mL
- MIC [3]: > 64 µg/mL
- MIC [4]: > 64 µg/mL
- MIC [5, 8]: 1 µg/mL (≈ 1.52 µM)
